We go through ten molecules from ChEMBL document CHEMBL1138349 (J Med Chem, 2007).

Data set [1] deals with T1, Muscarinic acetylcholine receptor M1 (Homo sapiens, UniProt P11229).
T1 sequence (P11229 whole entry): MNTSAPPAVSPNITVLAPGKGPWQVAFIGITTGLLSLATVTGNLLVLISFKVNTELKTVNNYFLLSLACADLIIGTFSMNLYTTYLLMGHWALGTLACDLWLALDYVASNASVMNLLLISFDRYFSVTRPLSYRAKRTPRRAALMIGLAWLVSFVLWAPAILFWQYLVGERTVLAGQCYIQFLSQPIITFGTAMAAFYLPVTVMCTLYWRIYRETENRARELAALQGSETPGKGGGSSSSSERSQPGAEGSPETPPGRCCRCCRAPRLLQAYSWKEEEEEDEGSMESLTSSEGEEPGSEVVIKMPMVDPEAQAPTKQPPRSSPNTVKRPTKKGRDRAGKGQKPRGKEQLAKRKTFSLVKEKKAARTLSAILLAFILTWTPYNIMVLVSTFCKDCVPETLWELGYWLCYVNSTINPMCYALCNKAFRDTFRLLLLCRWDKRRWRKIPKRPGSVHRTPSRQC
Nature of the data set: Displacement of [N-methyl-3H]scopolamine from human recombinant muscarinic M1 receptor expressed in CHO cells. It is filed as cell-based.

The next data set deals with hERG (KCNH2) (Homo sapiens, UniProt Q12809). Nature of the data set: Inhibition of human hERG current at 1 uM. (In general: hERG is a cardiac potassium channel; its block is linked to QT prolongation.)
The nature of data set [2]: Clearance in rat at 5 mg/kg, po and 5 mg/kg, iv. It is filed as ADME, organism-based. To be noted: in vivo.
The nature of data set [3]: Volume of distribution at steady state in rat at 5 mg/kg, po and 5 mg/kg, iv. It is filed as ADME, organism-based. To be noted: in vivo, read-out: Vdss.
Data set [4] is described as follows: Total mean residence time in rat at 5 mg/kg, po. To be noted: in vivo. It is filed as ADME, organism-based. Further details: dose 5 mg/kg, route oral.
Data set [5] in a line: Half life in rat at 5 mg/kg, po. It is filed as ADME, organism-based. Further details: dose 5 mg/kg, route oral. To be noted: in vivo.
A short description of data set [6]: Oral bioavailability in rat at 5 mg/kg. It is filed as ADME, organism-based. To be noted: in vivo.
Data set [7] can be described thus: Clearance in cynomolgus monkey at 5 mg/kg, po and 1.5 mg/kg, iv. It is filed as ADME, organism-based, Macaca fascicularis. To be noted: in vivo.
A short description of data set [8]: Volume of distribution at steady state in cynomolgus monkey at 5 mg/kg, po and 1.5 mg/kg, iv. To be noted: in vivo, read-out: Vdss. It is filed as ADME, organism-based, Macaca fascicularis.
Data set [9] in a line: Total mean residence time in cynomolgus monkey at 5 mg/kg, po. To be noted: in vivo. It is filed as ADME, organism-based, Macaca fascicularis. Further details: dose 5 mg/kg, route oral.
The nature of data set [10]: Half life in cynomolgus monkey at 5 mg/kg, po. It is filed as ADME, organism-based, Macaca fascicularis. Details: dose 5 mg/kg, route oral. To be noted: in vivo.
Data set [11] in a line: Oral bioavailability in cynomolgus monkey at 5 mg/kg. It is filed as ADME, organism-based, Macaca fascicularis. To be noted: in vivo.
The next data set has as its system Rattus norvegicus. Nature of the data set: Inhibition of plasma DPP4 activity in Han Wistar rat at 1 mg/kg, po after 7 hrs. To be noted: read-out: Inhibition.
A further data set concerns Canis familiaris. Nature of the data set: Inhibition of plasma DPP4 activity in Beagle dog at 1 mg/kg, po after 7 hrs. To be noted: Canis lupus familiaris, read-out: Inhibition.
A further data set deals with Rhesus monkey. The data set can be described thus: Inhibition of plasma DPP4 activity in rhesus monkey at 1 mg/kg, po after 7 hrs. To be noted: Macaca mulatta, read-out: Inhibition.
Data set [12] can be described thus: Aqueous solubility at pH 7.4. To be noted: buffer. It is filed as physicochemical. In outline:
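Solubility was measured in aqueous medium at physiological pH 7.4, using a crystalline modification of the free base.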

Data set [13] is described as follows: Distribution coefficient, log D at pH 7.4. It is filed as physicochemical. To be noted: octanol/water.
A short description of data set [14]: Dissociation constant, pKa corresponding to the protonation of the quinazoline. It is filed as physicochemical.
The subject of data set [15] is Mus musculus. Nature of the data set: Reduction in plasma glucose excursion in db/db C57BL/KSJ mouse at 0.1 mg/kg, po by oral glucose tolerance test. To be noted: read-out: Inhibition.
The subject of data set [16] is Mus musculus. Nature of the data set: Reduction in plasma glucose excursion in db/db C57BL/KSJ mouse at 1 mg/kg, po by oral glucose tolerance test. To be noted: read-out: Inhibition.
Data set [17] deals with Mus musculus. The data set can be described thus: Inhibition of plasma DPP4 activity in db/db C57BL/KSJ mouse at 1 mg/kg, po after 30 mins of glucose administration. To be noted: 0.5 h, read-out: Inhibition.
Data set [18] in a line: Dissociation constant, pKa corresponding to the protonation of the primary amino group. It is filed as physicochemical.

Structures are written as SMILES.

Sequence of hERG (KCNH2) (Q12809 whole entry): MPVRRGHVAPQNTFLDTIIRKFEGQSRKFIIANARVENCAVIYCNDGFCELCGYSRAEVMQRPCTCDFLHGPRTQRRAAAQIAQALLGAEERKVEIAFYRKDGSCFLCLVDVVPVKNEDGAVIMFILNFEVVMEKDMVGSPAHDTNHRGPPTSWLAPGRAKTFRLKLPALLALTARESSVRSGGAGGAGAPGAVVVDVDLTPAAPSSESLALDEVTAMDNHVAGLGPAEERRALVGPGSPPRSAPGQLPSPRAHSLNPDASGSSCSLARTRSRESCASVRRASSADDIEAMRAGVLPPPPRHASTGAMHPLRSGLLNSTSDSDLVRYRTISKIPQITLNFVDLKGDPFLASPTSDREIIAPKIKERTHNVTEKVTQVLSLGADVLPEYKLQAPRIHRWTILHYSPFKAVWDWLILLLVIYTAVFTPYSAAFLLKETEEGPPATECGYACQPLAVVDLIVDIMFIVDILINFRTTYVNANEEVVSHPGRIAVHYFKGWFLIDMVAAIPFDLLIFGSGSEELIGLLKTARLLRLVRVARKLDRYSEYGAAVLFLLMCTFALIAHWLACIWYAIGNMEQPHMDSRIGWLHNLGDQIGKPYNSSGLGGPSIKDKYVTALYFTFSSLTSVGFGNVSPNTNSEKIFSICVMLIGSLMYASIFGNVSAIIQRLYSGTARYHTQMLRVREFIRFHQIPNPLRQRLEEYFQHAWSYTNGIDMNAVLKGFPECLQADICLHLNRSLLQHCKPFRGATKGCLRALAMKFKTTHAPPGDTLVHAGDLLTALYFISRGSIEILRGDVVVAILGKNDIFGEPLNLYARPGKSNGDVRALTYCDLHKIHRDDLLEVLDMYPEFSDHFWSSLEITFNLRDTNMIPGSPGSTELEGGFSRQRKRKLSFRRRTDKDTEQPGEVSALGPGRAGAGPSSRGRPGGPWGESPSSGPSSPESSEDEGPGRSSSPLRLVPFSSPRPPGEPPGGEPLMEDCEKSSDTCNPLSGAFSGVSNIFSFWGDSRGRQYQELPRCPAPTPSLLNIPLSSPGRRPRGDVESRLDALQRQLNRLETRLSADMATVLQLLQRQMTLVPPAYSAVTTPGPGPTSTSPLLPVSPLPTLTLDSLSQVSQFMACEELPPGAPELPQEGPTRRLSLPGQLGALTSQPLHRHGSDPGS

With `CC(C)=CCn1c(N2CCC[C@H](N)C2)nc2c1c(=O)n(CC(=O)c1ccccc1)c(=O)n2C`, the half-maximal inhibitory concentration (IC50) in data set [1] is 50 nM.

As for `CC#CCn1c(N2CCC[C@@H](N)C2)nc2c1c(=O)n(CC(=O)c1ccccc1)c(=O)n2C`, in data set [1], the IC50 came out at 6160 nM.

`CC#CCn1c(N2CCC[C@H](N)C2)nc2c1c(=O)n(CC(=O)c1ccccc1)c(=O)n2C`: the IC50 in data set [1] came to 1130 nM.

`CC#CCn1c(N2CCC[C@@H](N)C2)nc2c1c(=O)n(CC(=O)c1ccccc1OCC(=O)NC)c(=O)n2C` displayed a residual activity at 1 µM on hERG (KCNH2) of 88%. In data set [1], the 50% inhibitory concentration (IC50) was 1170 nM.

As to `CC(C)=CCn1c(N2CCC[C@@H](N)C2)nc2c1c(=O)n(CC(=O)c1ccccc1)c(=O)n2C`, the half-inhibitory concentration (IC50) in [1] was found to be 25 nM.

For `CC#CCn1c(N2CCC[C@@H](N)C2)nc2c1c(=O)n(Cc1nc(C)cc3ccccc13)c(=O)n2C`, the residual activity at 1 µM at hERG (KCNH2) came to 78%. Besides, in data set [1], the IC50 worked out at 430 nM.

`CC(C)=CCn1c(N2CCC[C@H](N)C2)nc2c1c(=O)n(Cc1nccc3ccccc13)c(=O)n2C` came in with a residual activity at 1 µM on hERG (KCNH2) of 51%. Also, the IC50 in data set [1] was 26 nM.

`CC#CCn1c(N2CCC[C@@H](N)C2)nc2c1c(=O)n(Cc1ccc(OC)cc1)c(=O)n2C`: on hERG (KCNH2), the residual activity at 1 µM was 51%. Also, the IC50 in [1] worked out at 518 nM.

As for `CC(C)=CCn1c(N2CCC[C@@H](N)C2)nc2c1c(=O)n(Cc1nccc3ccccc13)c(=O)n2C`, the residual activity at 1 µM at hERG (KCNH2) was determined as 51%. For the same molecule, in [1], the IC50 is 5 nM.

`CC#CCn1c(N2CCC[C@@H](N)C2)nc2c1c(=O)n(Cc1nc(C)c3ccccc3n1)c(=O)n2C` [LINAGLIPTIN]: in data set [1], the half-maximal inhibitory concentration (IC50) was 295 nM. The clearance in data set [2] was 37.3 mL/min/kg; in [7], 15.8 mL/min/kg. The Vd in [3] turned out to be 5.4 L/kg; in [8] it was 15.8 L/kg. Further, the figures for the MRT in data set [4] and in data set [9] were 14.3 h and 17.4 h, respectively. The half-life in [5] is 35.9 h; in [10], 41.4 h. The bioavailability in [6] worked out at 50.7%; in data set [11], 50.1%. In addition, the inhibition in vivo at 1 mg/kg with Rattus norvegicus was > 70%; in the data set on Canis familiaris it was > 70%; in the data set on Rhesus monkey, > 70%; in the data set on Mus musculus [16], 66%; in the data set on Mus musculus [17] it was 76%. In addition, in [12], the solubility was > 5000 µg/mL. Moreover, the logD in data set [13] turned out to be 0.4. The values for the pKa in data set [14] and in data set [18] were 1.9 and 8.6, respectively. Further, in the data set with Mus musculus [15], the inhibition in vivo at 0.1 mg/kg is 15%.

Broadly, the IC50 is the concentration needed to halve the response being measured. Broadly, the residual activity is the activity still measured, relative to the control. For orientation: MRT means the average time that molecules of a dose stay in the body. Usually half-life stands for how long it takes for the measured level to halve. As a reminder, the bioavailability is dose-corrected exposure relative to a reference, in per cent. The term solubility denotes the dissolved amount per volume that the medium holds. Usually logD stands for lipophilicity at a set pH, counting ionised and neutral species. As usually defined, the pKa is the pH at which an ionisable group is half protonated.
